In ChEMBL document CHEMBL4390679 (J Med Chem, 2019):
pEC50, pKi: −log10 of the molar value. Calls of active or inactive are those of the source. No cut-off for these calls is given here. Starred links: 1 amine or outer side, 2 acyl side, 3 side chain; linkers in the order of their positions; H or OH if unused. Positions of bridges follow the written chain, without caps; N, C: chain ends. Non-standard residues stand in square brackets, D forms with d. Residues, ends and D or L forms follow the SMILES beside them. Abu(4-yl) = O=C([C@H](CC[*:3])N[*:1])[*:2]; N(4-F-Bzl)Gly = O=C(O)CNCc1ccc(F)cc1; X1 = O=C(CN(CCCO)[*:1])[*:2]

Columns and labels:
Mus musculus [1] = test: Antidepressant-like activity in CD38KOCC Slc:ICR mouse model of autism spectrum disorder assessed as immobility time at 100 ng/ml, ip administered as single dose for 30 mins prior to testing measured for last 4 mins of 6 mins test by tail suspension test (reference value: 74.2 +/- 2.9 sec); format: functional
Mus musculus [2] = test: Cognition enhancing effect in CD38 knock out Slc:ICR mouse sire model of autism spectrum disorder assessed as latency time to retrieve pups by sires at 0.3 mL, ip administered as single dose measured after 30 mins by parental retrieval test (reference value: 600 sec); format: functional
[3] = Half life in Slc:ICR mouse plasma during slow phase at 100 ng/g, iv measured for 15 to 60 mins by LC-MS/MS analysis; format: ADME, organism-based
In short: (§1)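 Male ICR mice (30 g) were given 100 ng/g i.v. via the tail vein. Blood was taken by cardiac puncture immediately and at 5, 15 and 30 min; CSF was taken at 30 min or 12 h. Plasma was deproteinized with acetonitrile/methanol 1:1 containing [13C6,15N]OT internal standard and analysed by LC-MS/MS (C8 column, SRM).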

[4] = Plasma concentration in Slc:ICR mouse at 100 ng/g, iv measured immediately by LC-MS/MS analysis; format: ADME, organism-based; settings: in vivo; in short: as §1
[5] = Half life in Slc:ICR mouse plasma during fast phase at 100 ng/g, iv measured for 15 mins by LC-MS/MS analysis; format: ADME, organism-based; in short: as §1
Mus musculus [6] = test: Antidepressant-like activity in CD38KOCC Slc:ICR mouse model of autism spectrum disorder assessed as decrease in immobility time at 100 ng/ml, ip administered as single dose for 24 hrs prior to testing measured for last 4 mins of 6 mins test by tail suspension test
Mus musculus [7] = test: Cognition enhancing effect in CD38KOCC Slc:ICR mouse model of autism spectrum disorder assessed as increase in sucrose consumption over water at 100 ng/ml, ip administered as single dose measured after 24 hrs; format: functional, organism-based
Mus musculus [8] = test: Cognition enhancing effect in CD38 knock out Slc:ICR mouse sire model of autism spectrum disorder assessed as decrease in latency time to retrieve pups by sires at 0.3 mL, ip administered as single dose measured after 6 hrs by parental retrieval test; format: functional, organism-based
[9] = Stability in mouse plasma assessed as parent compound remaining at 50 ng/ml measured after 2 hrs by LC-MS/MS analysis; format: ADME, cell-free; settings: read-out: Stability
In short: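 Pooled mouse plasma spiked to a final 50 ng/mL was incubated at 37 °C for 1–120 min, quenched with acetonitrile/methanol 1:1 plus internal standard, and analysed by LC-MS/MS. Percent of the initial concentration was calculated; 85–115% was taken as acceptable.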

Vasopressin V1a receptor = Vasopressin V1a receptor (Homo sapiens, UniProt P37288); test: Agonist activity at recombinant human V1a receptor expressed in HEK293 cells assessed as increase in intracellular calcium level measured at 3 secs interval for 5 mins by fura-2/AM dye based micro spectrofluorometric method; format: cell-based
Sequence of Vasopressin V1a receptor (P37288 whole entry): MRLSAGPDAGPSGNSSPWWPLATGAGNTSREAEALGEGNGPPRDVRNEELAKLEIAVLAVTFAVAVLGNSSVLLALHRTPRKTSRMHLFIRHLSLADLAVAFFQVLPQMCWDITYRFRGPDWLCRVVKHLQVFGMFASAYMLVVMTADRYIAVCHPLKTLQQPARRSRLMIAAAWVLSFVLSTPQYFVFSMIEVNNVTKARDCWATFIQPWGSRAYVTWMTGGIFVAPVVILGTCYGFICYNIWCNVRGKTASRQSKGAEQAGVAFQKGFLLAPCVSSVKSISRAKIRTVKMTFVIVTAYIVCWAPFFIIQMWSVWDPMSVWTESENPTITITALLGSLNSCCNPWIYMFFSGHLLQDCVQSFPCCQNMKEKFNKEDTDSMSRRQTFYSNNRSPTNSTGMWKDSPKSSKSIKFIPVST

Mus musculus [10] = test: Cognition enhancing effect in CD38KOCC Slc:ICR mouse model of autism spectrum disorder assessed as sucrose consumption over water at 100 ng/ml, ip administered as single dose measured after 60 mins relative to control (reference value: 0.46 +/- 0.04); format: functional
Mus musculus [11] = test: Cognition enhancing effect in CD38 knock out Slc:ICR mouse sire model of autism spectrum disorder assessed as latency time to retrieve pups by sires at 100 ng/ml, ip administered as single dose measured after 12 hrs by parental retrieval test (reference value: 233 +/- 68 sec); format: functional
Mus musculus [12] = test: Antidepressant-like activity in CD38KOCC Slc:ICR mouse model of autism spectrum disorder assessed as immobility time at 100 ng/ml, ip administered as single dose for 24 hrs prior to testing measured for last 4 mins of 6 mins test by tail suspension test (reference value: 56.5 +/- 18.8 sec)
[13] = biological target: T1, Oxytocin receptor (Homo sapiens) (UniProt P30559); test: Displacement of [3H]OT from recombinant human OTR expressed in HEK293 cell membranes assessed as dissociation half life for [3H]OT binding
T1 sequence (whole entry): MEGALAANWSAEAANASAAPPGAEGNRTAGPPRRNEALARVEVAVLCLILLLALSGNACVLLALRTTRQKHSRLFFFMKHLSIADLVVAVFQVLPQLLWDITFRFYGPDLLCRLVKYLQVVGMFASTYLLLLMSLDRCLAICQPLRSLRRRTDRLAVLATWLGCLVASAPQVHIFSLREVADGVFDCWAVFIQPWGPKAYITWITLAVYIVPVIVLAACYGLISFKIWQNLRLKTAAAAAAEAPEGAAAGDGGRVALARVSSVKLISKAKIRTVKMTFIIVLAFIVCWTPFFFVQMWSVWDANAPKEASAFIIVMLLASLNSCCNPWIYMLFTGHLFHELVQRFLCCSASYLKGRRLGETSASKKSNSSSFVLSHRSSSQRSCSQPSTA
In short: (§2)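 Membranes from HEK-293 cells stably expressing human OTR (5 µg/well) in 50 mM Tris, 10 mM MgCl2, 0.1% BSA, pH 7.4. [3H]OT added at 200 pM, 500 pM and 1 nM; bound and free separated by rapid filtration at multiple time points to build association curves. Kon and Koff fitted; t1/2 from Koff = ln2/t1/2. Two experiments, each in duplicate.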

Vasopressin V1b receptor = biological target: T2, Vasopressin V1b receptor (Homo sapiens, UniProt P47901); test: Agonist activity at recombinant human V1b receptor expressed in HEK293 cells assessed as increase in intracellular calcium level measured at 3 secs interval for 5 mins by fura-2/AM dye based micro spectrofluorometric method; format: cell-based
T2 sequence (P47901 whole entry): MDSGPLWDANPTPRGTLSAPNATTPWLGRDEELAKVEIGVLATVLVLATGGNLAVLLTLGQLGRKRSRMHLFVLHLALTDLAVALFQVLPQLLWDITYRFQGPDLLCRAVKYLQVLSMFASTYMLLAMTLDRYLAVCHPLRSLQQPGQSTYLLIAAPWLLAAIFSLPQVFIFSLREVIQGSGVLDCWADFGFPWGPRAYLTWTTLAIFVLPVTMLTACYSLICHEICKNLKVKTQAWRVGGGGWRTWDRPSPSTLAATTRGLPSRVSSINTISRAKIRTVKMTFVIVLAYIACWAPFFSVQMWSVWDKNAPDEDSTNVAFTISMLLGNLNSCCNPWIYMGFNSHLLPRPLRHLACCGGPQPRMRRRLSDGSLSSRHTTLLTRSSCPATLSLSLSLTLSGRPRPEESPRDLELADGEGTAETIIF

Mus musculus [14] = test: Cognition enhancing effect in CD38 knock out Slc:ICR mouse sire model of autism spectrum disorder assessed as latency time to retrieve pups by sires at 100 ng/ml, ip administered as single dose measured after 5 hrs by parental retrieval test (reference value: 233 +/- 68 sec); format: functional
Oxytocin receptor [15] = biological target: T3, Oxytocin receptor (Homo sapiens, UniProt P30559); test: Displacement of [3H]OT from recombinant human OTR expressed in HEK293 cell membranes measured after 1 hr
T3 sequence (P30559 whole entry): T1 sequence (whole entry)

Mus musculus [16] = test: Cognition enhancing effect in CD38KOCC Slc:ICR mouse model of autism spectrum disorder assessed as sucrose consumption over water at 100 ng/ml, ip administered as single dose measured after 24 hrs relative to control (reference value: 0.46 +/- 0.04); format: functional
Mus musculus [17] = test: Cognition enhancing effect in CD38 knock out Slc:ICR mouse sire model of autism spectrum disorder assessed as latency time to retrieve pups by sires at 100 ng/ml, ip administered as single dose measured after 24 hrs by parental retrieval test (reference value: 233 +/- 68 sec); format: functional
[18] = biological target: T1, Oxytocin receptor (Homo sapiens); test: Displacement of [3H]OT from recombinant human OTR expressed in HEK293 cell membranes assessed as association rate constant for [3H]OT binding; in short: as §2
Oxytocin receptor [19] = biological target: T3, Oxytocin receptor; test: Agonist activity at recombinant human OTR expressed in HEK293 cells assessed as increase in intracellular calcium level measured at 3 secs interval for 5 mins by fura-2/AM dye based micro spectrofluorometric method; format: functional, cell-based
Homo sapiens [20] = organism: Homo sapiens; test: Selectivity ratio of EC50 for recombinant human V1b receptor expressed in HEK293 cells to EC50 for recombinant human OTR expressed in HEK293 cells; format: cell-based
In short: (§3)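 Agonist response measured in HEK-293 cells stably expressing human OTR, V1aR or V1bR, loaded with 1 µM fura-2/AM for 30 min at 37 °C, washed in HEPES-buffered saline pH 7.4. F340/F380 ratio read every 3 s for 5 min at 37 °C, normalized to baseline and to maximal OT (OTR) or AVP (V1aR, V1bR) response; EC50 taken from these curves. n = 3, 20 cells per dish.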

[21] = biological target: T1, Oxytocin receptor (Homo sapiens); test: Displacement of [3H]OT from recombinant human OTR expressed in HEK293 cell membranes assessed as dissociation rate constant for [3H]OT binding; in short: as §2
Homo sapiens [22] = organism: Homo sapiens; test: Selectivity ratio of EC50 for recombinant human V1a receptor expressed in HEK293 cells to EC50 for recombinant human OTR expressed in HEK293 cells; format: cell-based; in short: as §3
Mus musculus [23] = test: Cognition enhancing effect in CD38 knock out Slc:ICR mouse sire model of autism spectrum disorder assessed as latency time to retrieve pups by sires at 100 ng/ml, ip administered as single dose measured after 30 mins by parental retrieval test (reference value: 600 sec); format: functional
[24] = Drug level in Slc:ICR mouse cerebrospinal fluid at 100 ng/g, iv measured after 30 mins by LC-MS/MS analysis; format: ADME, organism-based; settings: in vivo, 0.5 h, BLD = below limit of detection; in short: as §1
[25] = Drug level in Slc:ICR mouse cerebrospinal fluid at 100 ng/g, iv measured after 12 hrs by LC-MS/MS analysis; format: ADME, organism-based; settings: in vivo, 12 h, BLD = below limit of detection; in short: as §1

| half-life [3] | Cp [4] | half-life [5] | remaining at 2 h, 50 ng/ml [9] | pEC50 (Vasopressin V1a receptor) | pEC50 (Vasopressin V1b receptor) | pKi (Oxytocin receptor [15]) | pEC50 (Oxytocin receptor [19]) | SMILES | Time (Mus musculus [1]) | Ratio EC50 (Homo sapiens [20]) | Ratio EC50 (Homo sapiens [22]) | other results |
| --- | --- | --- | --- | --- | --- | --- | --- | --- | --- | --- | --- | --- |
| 8.84 min | 334 ng/mL | 2.91 min | 85 to 115% |  |  |  |  | CC[C@H](C)[C@@H]1NC(=O)[C@H](Cc2ccc(O)cc2)NC(=O)[C@@H](N)CSSC[C@@H](C(=O)N2CCC[C@H]2C(=O)N[C@@H](CC(C)C)C(=O)NCC(N)=O)NC(=O)[C@H](CC(N)=O)NC(=O)[C@H](CCC(N)=O)NC1=O [OXYTOCIN] | 171 s |  |  | Time (Mus musculus [2]): 240 s; Activity (Mus musculus [6]): inactive; Activity (Mus musculus [7]): inactive; Activity (Mus musculus [8]): inactive |
| 4.23 min | 108 ng/mL | 3.1 min | 85 to 115% | < 8.00 | < 8.00 | 8.85 | 10.51 | CC[C@H](C)[C@@H]1NC(=O)[C@H](Cc2ccc(O)cc2)NC(=O)[C@@H](N)CSSC[C@@H](C(=O)N(CCCO)CC(=O)N[C@@H](CC(C)C)C(=O)NCC(N)=O)NC(=O)[C@H](CC(N)=O)NC(=O)[C@H](CCC(N)=O)NC1=O (H-CYIQNC[X1]LG-NH2; disulfide 1-6) | 151.83 s | > 322 | > 323 | Ratio (Mus musculus [10]): 0.72; Time (Mus musculus [11]): 386 s; Time (Mus musculus [12]): 157.3 s; T1/2 [13]: 36.6 min; Time (Mus musculus [14]): 293 s; Ratio (Mus musculus [16]): 0.67; Time (Mus musculus [17]): 100 s; K [18]: 7.47 ×10⁶ /M/min; K [21]: 0.0175 min⁻¹; Time (Mus musculus [23]): 346 s; Drug uptake [24]: Bld; Drug uptake [25]: Bld |
|  |  |  |  | 8.40 | 9.10 | 9.05 | 10.05 | CC[C@H](C)[C@@H]1NC(=O)[C@H](Cc2ccc(O)cc2)NC(=O)[C@@H](N)CCSC[C@@H](C(=O)N(CC(=O)N[C@@H](CC(C)C)C(=O)NCC(N)=O)Cc2ccc(F)cc2)NC(=O)[C@H](CC(N)=O)NC(=O)[C@H](CCC(N)=O)NC1=O (H-[Abu(4-yl)]YIQNC[N(4-F-Bzl)Gly]LG-NH2; thioether 1-6) |  | 9 | 45 |  |
